Experiments:
[1] = target: T1, 5-hydroxytryptamine receptor 2A (Rattus norvegicus, UniProt P14842); assay: In vitro binding affinity at 5-hydroxytryptamine 2A receptor in rat cortical membrane; format: cell membranes
In short: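 Frontal cortex membranes from female Wistar rats, stored at -80 °C. Incubated 30 min at 37 °C with 1 nM [3H]ketanserin; nonspecific binding with 10 µM methysergide; protein 2 mg/mL final. Filtered on PEI-presoaked GF/C and counted by scintillation. Nine concentrations in triplicate per curve, at least duplicate curves after a 10-6/10^-7 M prescreen. Ki by Cheng-Prusoff.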

[2] = target: T2, D(4) dopamine receptor (Homo sapiens, UniProt P21917); assay: (§1) In vitro binding affinity at human cloned Dopamine receptor D4 expressed in Sf9 cell membranes
T2 sequence (P21917 whole entry): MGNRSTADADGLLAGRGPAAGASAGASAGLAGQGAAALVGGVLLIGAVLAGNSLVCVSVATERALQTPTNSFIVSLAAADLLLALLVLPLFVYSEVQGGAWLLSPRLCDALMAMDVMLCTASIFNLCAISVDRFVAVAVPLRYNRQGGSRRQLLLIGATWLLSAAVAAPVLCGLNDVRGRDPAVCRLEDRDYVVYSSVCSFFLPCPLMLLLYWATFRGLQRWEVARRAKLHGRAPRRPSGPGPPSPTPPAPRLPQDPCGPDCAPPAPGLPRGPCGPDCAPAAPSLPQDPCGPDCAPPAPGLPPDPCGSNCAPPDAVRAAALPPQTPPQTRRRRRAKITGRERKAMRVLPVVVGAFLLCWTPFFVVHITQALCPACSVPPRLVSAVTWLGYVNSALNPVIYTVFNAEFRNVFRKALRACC

[3] = target: T3, Adrenergic receptor alpha-1 (Rattus norvegicus, UniProt P15823+P23944+P43140); assay: In vitro binding affinity at Alpha-1 adrenergic receptor in rat cortical tissues
T3 sequence (P15823 whole entry): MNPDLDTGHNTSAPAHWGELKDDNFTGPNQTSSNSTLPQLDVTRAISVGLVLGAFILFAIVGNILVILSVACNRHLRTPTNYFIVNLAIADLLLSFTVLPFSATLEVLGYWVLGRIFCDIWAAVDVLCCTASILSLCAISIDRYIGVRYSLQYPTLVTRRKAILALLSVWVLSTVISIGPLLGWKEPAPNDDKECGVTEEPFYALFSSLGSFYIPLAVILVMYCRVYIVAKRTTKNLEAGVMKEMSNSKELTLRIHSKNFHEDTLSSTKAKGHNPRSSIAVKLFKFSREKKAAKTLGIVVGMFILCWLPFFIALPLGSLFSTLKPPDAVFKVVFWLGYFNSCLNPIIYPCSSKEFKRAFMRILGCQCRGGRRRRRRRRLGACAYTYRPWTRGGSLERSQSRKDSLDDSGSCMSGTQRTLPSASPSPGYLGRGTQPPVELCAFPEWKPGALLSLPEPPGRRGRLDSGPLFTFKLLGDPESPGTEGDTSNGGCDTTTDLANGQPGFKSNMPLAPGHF
T3 sequence (P23944 whole entry): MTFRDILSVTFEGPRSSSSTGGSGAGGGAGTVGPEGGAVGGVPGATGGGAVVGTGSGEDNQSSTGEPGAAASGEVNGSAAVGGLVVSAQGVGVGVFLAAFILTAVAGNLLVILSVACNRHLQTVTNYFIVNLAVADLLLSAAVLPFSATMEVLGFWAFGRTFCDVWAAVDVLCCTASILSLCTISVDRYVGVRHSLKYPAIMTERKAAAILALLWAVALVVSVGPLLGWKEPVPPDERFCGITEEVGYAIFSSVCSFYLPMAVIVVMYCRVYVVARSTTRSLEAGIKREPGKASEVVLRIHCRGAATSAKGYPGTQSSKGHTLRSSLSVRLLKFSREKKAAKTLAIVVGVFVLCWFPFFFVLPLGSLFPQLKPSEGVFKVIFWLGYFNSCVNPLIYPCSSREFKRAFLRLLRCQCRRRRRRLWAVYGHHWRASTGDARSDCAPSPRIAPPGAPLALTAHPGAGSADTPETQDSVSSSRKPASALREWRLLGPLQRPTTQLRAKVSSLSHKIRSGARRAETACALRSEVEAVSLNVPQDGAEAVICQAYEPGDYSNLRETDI
T3 sequence (P43140 whole entry): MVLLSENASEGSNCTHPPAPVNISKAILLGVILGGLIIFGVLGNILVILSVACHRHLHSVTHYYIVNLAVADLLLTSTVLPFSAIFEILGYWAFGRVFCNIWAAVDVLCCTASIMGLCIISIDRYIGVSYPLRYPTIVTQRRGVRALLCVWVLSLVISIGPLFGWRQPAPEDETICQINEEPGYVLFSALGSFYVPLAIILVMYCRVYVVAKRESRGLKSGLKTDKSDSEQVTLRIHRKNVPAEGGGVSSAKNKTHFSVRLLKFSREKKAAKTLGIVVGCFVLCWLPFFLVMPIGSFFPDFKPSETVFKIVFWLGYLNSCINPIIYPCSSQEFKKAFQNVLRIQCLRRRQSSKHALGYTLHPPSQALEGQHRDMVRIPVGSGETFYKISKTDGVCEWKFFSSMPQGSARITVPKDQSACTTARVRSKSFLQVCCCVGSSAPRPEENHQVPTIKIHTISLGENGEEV

[4] = target: T1, 5-hydroxytryptamine receptor 2A; assay: In vitro binding affinity at serotonin 5-hydroxytryptamine 2A receptor in rat cortical membrane; format: cell membranes
[5] = target: T2, D(4) dopamine receptor; assay: as §1; remark: listed apart in the source
In short: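 Sf9 membranes expressing human cloned D4.2, in 50 mM Tris-HCl pH 7.4 with 5 mM MgCl2, 5 mM EDTA, 5 mM KCl and 1.5 mM CaCl2. […] Filtration on GF/C. Six to nine concentrations in duplicate. Ki by Cheng-Prusoff.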

[6] = system: Rattus norvegicus; assay: Compound was evaluated in paw test for the forelimb retraction in rat at effective dose of 20 (mg/kg); format: functional
[7] = species: Rattus norvegicus; assay: Compound was evaluated in paw test for the hindlimb retraction in rat
[8] = system: Mus musculus; assay: Percentage of total immobility time after an intraperitoneal dose of 4 (mg/kg) in porsolt's test in mice; format: functional
[9] = system: Mus musculus; assay: Percentage of total immobility time after an intraperitoneal dose of 16 (mg/kg) in porsolt's test in mice; format: functional
[10] = system: Mus musculus; assay: Percentage of total immobility time after an intraperitoneal dose of 8 (mg/kg) in porsolt's test in mice; format: functional
[11] = system: Mus musculus; assay: Percentage of total immobility time after an intraperitoneal dose of 4 (mg/kg) in porsolt's test; format: functional
In short: (§2)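 Forced swimming (Porsolt) test in mice, with the compound given i.p. Immobility time was expressed as a percentage of the total immobility time of vehicle-treated animals. Significance was assessed against saline by Mann-Whitney U test, or against vehicle by analysis of variance with post hoc tests.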

[12] = system: Mus musculus; assay: Percentage of total immobility time after an intraperitoneal dose of 16 (mg/kg) in porsolt's test; format: functional; in short: as §2
[13] = system: Rattus norvegicus; assay: Compound was evaluated in paw test for the hindlimb retraction at effective dose of 5 (mg/kg); format: functional
[14] = system: Mus musculus; assay: Percentage of total immobility time after an intraperitoneal dose of 8 (mg/kg) in porsolt's test; format: functional; in short: as §2

T1 sequence (P14842 whole entry): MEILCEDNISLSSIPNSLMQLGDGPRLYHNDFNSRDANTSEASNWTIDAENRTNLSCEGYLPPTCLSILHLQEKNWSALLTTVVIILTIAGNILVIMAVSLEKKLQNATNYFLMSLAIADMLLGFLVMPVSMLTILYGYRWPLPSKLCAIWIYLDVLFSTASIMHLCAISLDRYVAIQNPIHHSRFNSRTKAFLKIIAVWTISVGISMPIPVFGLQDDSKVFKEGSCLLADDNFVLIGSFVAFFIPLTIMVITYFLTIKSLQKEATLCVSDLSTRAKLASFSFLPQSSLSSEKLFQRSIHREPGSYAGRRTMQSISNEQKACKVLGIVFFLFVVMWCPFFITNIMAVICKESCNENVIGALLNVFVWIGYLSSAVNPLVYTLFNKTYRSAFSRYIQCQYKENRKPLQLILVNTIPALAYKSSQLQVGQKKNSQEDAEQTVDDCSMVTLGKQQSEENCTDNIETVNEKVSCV

| Ki [1] [µM] | Ki [2] [µM] | Ki [3] [µM] | SMILES | also measured |
| --- | --- | --- | --- | --- |
| 0.25 | 0.341 | – | Clc1ccc2c(c1)C(NCCN1CCCC1)=Nc1cccnc1N2 | – |
| – | > 1 | > 1 | Clc1ccc2c(c1)C(NCCc1ccccn1)=Nc1cccnc1N2 | – |
| – | 0.163 | > 1 | CN1CCCN(C2=Nc3cccnc3Nc3ccc(Cl)cc32)CC1 | Ki [4]: 0.164 µM |
| 0.034 | 0.048 | – | Clc1ccc2c(c1)C(N1CCN(C3CCCCC3)CC1)=Nc1cccnc1N2 | – |
| 0.15 | > 1 | > 1 | Cc1ccc2c(c1)C(NCCN(C)C)=Nc1cccnc1N2 | – |
| – | > 1 | – | Cc1ccc2c(c1)C(NCCc1ccccn1)=Nc1cccnc1N2 | – |
| 0.081 | 0.089 | 0.163 | Clc1ccc2c(c1)C(NC1CCN(Cc3ccccc3)CC1)=Nc1cccnc1N2 | – |
| > 1 | > 1 | > 1 | Cc1ccc2c(c1)C(NCCCN(C)C)=Nc1cccnc1N2 | – |
| 0.132 | 0.51 | 0.018 | Cc1ccc2c(c1)C(NC1CCN(C)CC1)=Nc1cccnc1N2 | – |
| 0.123 | 0.393 | – | CN1CCC(NC2=Nc3cccnc3Nc3ccc(Cl)cc32)CC1 | – |
| 0.303 | 0.356 | – | Cc1ccc2c(c1)C(N1CCCN(C)CC1)=Nc1cccnc1N2 | – |
| > 1 | > 1 | > 1 | FC(F)(F)c1cccc(N2CCN(C3=Nc4cccnc4Nc4ccc(Cl)cc43)CC2)c1 | – |
| 0.357 | > 1 | 0.063 | Clc1ccc2c(c1)C(NCCN1CCCCC1)=Nc1cccnc1N2 | – |
| 0.048 | 0.046 | 0.1 | Cc1ccc2c(c1)C(NC1CCN(Cc3ccccc3)CC1)=Nc1cccnc1N2 | – |
| 0.036 | 0.037 | 0.172 | Cc1ccc2c(c1)C(N1CCN(CCc3ccccc3)CC1)=Nc1cccnc1N2 | – |
| – | > 1 | > 1 | CN(C)CCCNC1=Nc2cccnc2Nc2ccc(Cl)cc21 | – |
| – | > 1 | > 1 | Clc1ccc2c(c1)C(NCCN1CCOCC1)=Nc1cccnc1N2 | – |
| 0.103 | 0.04 | 0.367 | Clc1ccc2c(c1)C(N1CCN(CCc3ccccc3)CC1)=Nc1cccnc1N2 | Retraction time [6]: 1 s; Retraction time [7]: 2.5 s; Immobility [8]: 52%; Immobility [9]: 49%; Immobility [10]: 36% |
| – | 0.036 | 0.108 | Cc1ccc2c(c1)C(N1CCN(C)CC1)=Nc1cccnc1N2 | Ki [4]: 0.037 µM |
| – | 0.024 | 0.079 | CN1CCN(C2=Nc3cccnc3Nc3ccc(Cl)cc32)CC1 | Ki [4]: 0.035 µM |

Further lines, the compound ahead of its results:

| SMILES | Ki [1] [µM] | Ki [2] [µM] | Ki [3] [µM] | also measured |
| --- | --- | --- | --- | --- |
| Clc1ccc2c(c1)C(N1CCN(Cc3ccccc3)CC1)=Nc1cccnc1N2 | > 1 | 0.109 | > 1 | – |
| Clc1ccc2c(c1)C(NC1CC3CCC(C1)N3Cc1ccccc1)=Nc1cccnc1N2 (stereo not given) | 0.036 | – | – | – |
| Cc1ccc2c(c1)C(NC1CC3CCC(C1)N3Cc1ccccc1)=Nc1cccnc1N2 (stereo not given) | 0.034 | 0.131 | – | – |
| Cc1ccc2c(c1)C(N1CCN(C3CCCCC3)CC1)=Nc1cccnc1N2 | 0.033 | 0.084 | – | – |
| Cc1ccc2c(c1)C(N1CCN(c3cccc(C(F)(F)F)c3)CC1)=Nc1cccnc1N2 | > 1 | > 1 | > 1 | – |
| Cc1ccc2c(c1)C(N1CCN(c3cccc(Cl)c3)CC1)=Nc1cccnc1N2 | > 1 | > 1 | > 1 | – |
| Cc1ccc2c(c1)C(N1CCN(Cc3ccccc3)CC1)=Nc1cccnc1N2 | > 1 | 0.183 | > 1 | – |
| Cc1ccc2c(c1)C(N1CCN(c3ccccc3)CC1)=Nc1cccnc1N2 | > 1 | – | > 1 | Ki [5]: > 1 µM |
| Clc1ccc2c(c1)C(N1CCN(c3ccccc3)CC1)=Nc1cccnc1N2 | > 1 | > 1 | > 1 | – |
| Cc1ccc2c(c1)C(NCCC1CCCN1C)=Nc1cccnc1N2 (stereo not given) | > 1 | > 1 | – | – |
| Clc1cccc(N2CCN(C3=Nc4cccnc4Nc4ccc(Cl)cc43)CC2)c1 | > 1 | > 1 | – | – |
| Cc1ccc2c(c1)C(NCCN1CCOCC1)=Nc1cccnc1N2 | > 1 | > 1 | – | – |
| CN1CCN(C2=Nc3cc(Cl)ccc3Nc3ccccc32)CC1 [CLOZAPINE] | – | – | – | Immobility [11]: 95%; Retraction time [6]: 1.1 s; Immobility [12]: 139%; Retraction time [13]: 30 s; Immobility [14]: 103% |
